Test results reported in ChEMBL document CHEMBL1150347, “A prodomain peptide of Plasmodium falciparum cysteine protease (falcipain-2) inhibits malaria parasite development” (J Med Chem, 2008).
Calls of active or inactive are those of the source. The calls are words filed in the database; no cut-off is given here. Residues, ends and D or L forms follow the SMILES beside them.

Assays:
Plasmodium falciparum [1] = experiment: Growth inhibition at 24 hrs of Plasmodium falciparum 3D7 by [3H]hypoxanthine uptake; assay type: functional, organism-based
How it was run: (§1)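 Synchronized ring-stage P. falciparum-infected RBCs incubated 24 h with a range of peptide concentrations, with OVA peptide as control. About 1 µCi [3H]hypoxanthine added per well and cultures kept a further 24 h. Cells harvested and incorporated label counted by scintillation.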

Plasmodium falciparum [2] = experiment: Growth inhibition as reduced parasitaemia at 24 hrs for Plasmodium falciparum 3D7 by Giemsa-stained smear counting; design: scale not given: the % may be the effect or the level left
[3] = biological target: T1, Falcipain 2 (Plasmodium falciparum) (UniProt Q9N6S8); experiment: Inhibition of Plasmodium falciparum 3D7 falcipain-2 in RBC assessed as Z-FR-AMC substrate hydrolysis by confocal microscopy relative to control; details: concentration not given here
T1 sequence (whole entry): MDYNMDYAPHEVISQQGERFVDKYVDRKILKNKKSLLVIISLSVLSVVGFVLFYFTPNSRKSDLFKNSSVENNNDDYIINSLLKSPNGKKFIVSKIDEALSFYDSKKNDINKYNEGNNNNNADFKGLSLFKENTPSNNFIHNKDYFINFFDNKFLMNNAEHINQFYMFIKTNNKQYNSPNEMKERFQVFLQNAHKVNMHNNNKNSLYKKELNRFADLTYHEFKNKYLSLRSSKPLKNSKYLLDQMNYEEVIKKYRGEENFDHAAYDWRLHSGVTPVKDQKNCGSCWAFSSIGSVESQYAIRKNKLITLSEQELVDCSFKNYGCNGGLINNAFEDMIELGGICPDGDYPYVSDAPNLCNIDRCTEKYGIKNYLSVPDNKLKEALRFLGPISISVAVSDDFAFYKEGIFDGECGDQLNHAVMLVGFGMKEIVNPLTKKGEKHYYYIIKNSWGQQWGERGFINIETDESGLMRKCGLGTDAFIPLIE
How it was run: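 3D7 cultures at 4-5% parasitemia given FITC-labelled peptide for 10 h at 24-28 h post-invasion. After washing in complete medium, Z-F-R-AMC added for 10 min. Confocal imaging: FITC excitation 488 nm, emission 505-530 nm; released AMC captured through a UV band-pass filter. Fluorescence averaged over selected whole parasites and compared with untreated infected cells.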

Falcipain 2 = biological target: T2, Falcipain 2 (Plasmodium falciparum, UniProt Q9N6S8); experiment: (§2) Inhibition of Plasmodium falciparum recombinant falcipain-2
T2 sequence (Q9N6S8 whole entry): T1 sequence (whole entry)
How it was run: (§3)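 Refolded recombinant falcipain-2 at 200 nM, preincubated with peptide for 10 min at room temperature. Z-F-R-AMC then added at 7 µM in 100 mM sodium acetate pH 5.5 with 10 mM DTT. AMC release (ex 355/em 460 nm) followed for 30 min at room temperature. Km/Vmax from varied substrate; Ki from double-reciprocal plot; three experiments.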

Plasmodium falciparum [4] = experiment: Inhibition of Plasmodium falciparum recombinant falcipain-1
How it was run: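 Active recombinant falcipain-1 incubated with prodomain peptide; protease activity read as fluorescence from Z-FR-AMC cleavage at pH 5.5, followed over 30 min. Three independent sets of experiments.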

Plasmodium falciparum [5] = experiment: Growth inhibition at 24 hrs of Plasmodium falciparum 3D7 at 100 uM by [3H]hypoxanthine uptake; assay type: functional; how it was run: as §1
Plasmodium falciparum [6] = experiment: Growth inhibition after 10 hrs of Plasmodium falciparum expressing KAHRP-His-GFP at 100 uM; assay type: functional, organism-based
How it was run: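 KAHRP(-His)-GFP transgenic line, kept on 0.25 nM WR99210, sorbitol-synchronized, cultured in human RBCs (4% hematocrit) in RPMI. Peptide added at the ring stage. GFP fluorescence imaged after 3 h and 10 h of treatment, with bright field and DAPI; growth arrest read as loss of GFP signal.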

Plasmodium falciparum [7] = experiment: Growth inhibition as abnormal food vacuole formation after 36 hrs in Plasmodium falciparum trophozoite infected erythrocytes; assay type: functional, organism-based
Plasmodium falciparum [8] = experiment: Growth inhibition as merozoite release after 36 hrs in Plasmodium falciparum infected erythrocytes; assay type: functional, organism-based
[9] = biological target: T1, Falcipain 2 (Plasmodium falciparum); experiment: Inhibition of Plasmodium falciparum falcipain-2 in RBC assessed as hemoglobin degradation after 24 hrs by SDS-PAGE
How it was run: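 Ring-stage P. falciparum treated 24 h. Infected RBCs lysed with 0.15% saponin in PBS on ice for 10 min, then washed three times with cold PBS. About 1 × 10^6 parasites per lane run on 15% SDS-PAGE in Laemmli buffer; Coomassie staining used to look for undigested hemoglobin.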

[10] = biological target: T1, Falcipain 2 (Plasmodium falciparum); experiment: as §2; how it was run: as §3

CC(C)C[C@H](NC(=O)[C@H](Cc1ccccc1)NC(=O)[C@@H](NC(=O)[C@H](CCC(N)=O)NC(=O)[C@H](Cc1ccccc1)NC(=O)[C@@H](N)CCCNC(=N)N)C(C)C)C(=O)N[C@@H](CCC(N)=O)C(=O)N[C@@H](CC(N)=O)C(=O)N[C@@H](C)C(=O)N[C@@H](Cc1c[nH]cn1)C(=O)N[C@@H](CCCCN)C(=O)N[C@H](C(=O)O)C(C)C (H-RFQVFLQNAHKV-OH)
Activity (Plasmodium falciparum [1]): inactive

CC[C@H](C)[C@H](NC(=O)[C@H](CCSC)NC(=O)[C@H](Cc1ccc(O)cc1)NC(=O)[C@H](Cc1ccccc1)NC(=O)[C@H](CCC(N)=O)NC(=O)[C@H](CC(N)=O)NC(=O)[C@@H](NC(=O)[C@H](Cc1cnc[nH]1)NC(=O)[C@H](CCC(=O)O)NC(=O)[C@H](C)NC(=O)[C@H](CC(N)=O)NC(=O)[C@H](CC(N)=O)NC(=O)[C@H](CCSC)NC(=O)[C@H](CC(C)C)NC(=O)[C@H](CCCCN)NC(=O)[C@H](CCCCN)NC(=O)[C@H](Cc1c[nH]c2ccccc12)NC(=O)[C@H](CCCCN)NC(=O)[C@H](CCSC)NC(=O)[C@H](CCCNC(=N)N)NC(=O)[C@H](CCCNC(=N)N)NC(=O)[C@H](CC(N)=O)NC(=O)[C@H](CCC(N)=O)NC(=O)[C@H](Cc1ccccc1)NC(=O)[C@H](Cc1c[nH]c2ccccc12)NC(=O)[C@@H](NC(=O)[C@H](CCCCN)NC(=O)[C@@H](NC(=O)[C@H](CCC(N)=O)NC(=O)[C@@H](N)CCCNC(=N)N)[C@@H](C)CC)[C@@H](C)CC)[C@@H](C)CC)C(=O)O (H-RQIKIWFQNRRMKWKKLMNNAEHINQFYMI-OH)
Activity (Plasmodium falciparum [2]): 50%

CC[C@H](C)[C@H](NC(=O)[C@H](Cc1ccccc1)NC(=O)[C@H](CCSC)NC(=O)[C@H](Cc1ccc(O)cc1)NC(=O)[C@H](Cc1ccccc1)NC(=O)[C@H](CCC(N)=O)NC(=O)[C@H](CC(N)=O)NC(=O)[C@@H](NC(=O)[C@H](Cc1cnc[nH]1)NC(=O)[C@H](CCC(=O)O)NC(=O)[C@H](C)NC(=O)[C@H](CC(N)=O)NC(=O)[C@H](CC(N)=O)NC(=O)[C@H](CCSC)NC(=O)[C@H](CC(C)C)NC(=S)Nc1cccc2c1C(=O)OC21c2ccccc2Oc2cc(O)ccc21)[C@@H](C)CC)C(=O)O (some centres not stated)
inhibition [3]: 50%

CC[C@H](C)[C@H](NC(=O)[C@H](Cc1ccccc1)NC(=O)[C@H](CCSC)NC(=O)[C@H](Cc1ccc(O)cc1)NC(=O)[C@H](Cc1ccccc1)NC(=O)[C@H](CCC(N)=O)NC(=O)[C@H](CC(N)=O)NC(=O)[C@@H](NC(=O)[C@H](Cc1c[nH]cn1)NC(=O)[C@H](CCC(=O)O)NC(=O)[C@H](C)NC(=O)[C@H](CC(N)=O)NC(=O)[C@H](CC(N)=O)NC(=O)[C@H](CCSC)NC(=O)[C@@H](N)CC(C)C)[C@@H](C)CC)C(=O)O (H-LMNNAEHINQFYMFI-OH)
Ki (Falcipain 2): 3.8 µM | Activity (Plasmodium falciparum [4]): inactive | inhibition at 100 µM (Plasmodium falciparum [5]): 50% | Activity (Plasmodium falciparum [6]): Active | Activity (Plasmodium falciparum [7]): Active | Activity (Plasmodium falciparum [8]): Active | Activity [9]: Active | Activity (Plasmodium falciparum [2]): 50%

CC[C@H](C)[C@H](N)C(=O)N[C@@H](CO)C(=O)N[C@@H](CCC(N)=O)C(=O)N[C@@H](C)C(=O)N[C@H](C(=O)N[C@@H](Cc1cnc[nH]1)C(=O)N[C@@H](C)C(=O)N[C@@H](C)C(=O)N[C@@H](Cc1cnc[nH]1)C(=O)N[C@@H](C)C(=O)N[C@@H](CCC(=O)O)C(=O)N[C@H](C(=O)N[C@@H](CC(N)=O)C(=O)N[C@@H](CCC(=O)O)C(=O)N[C@@H](C)C(=O)NCC(=O)N[C@@H](CCCNC(=N)N)C(=O)O)[C@@H](C)CC)C(C)C [ovalbumin peptide] (H-ISQAVHAAHAEINEAGR-OH)
Activity [10]: inactive | inhibition at 100 µM (Plasmodium falciparum [5]): 80% | Activity (Plasmodium falciparum [1]): inactive

CC[C@H](C)[C@H](NC(=O)[C@H](Cc1ccccc1)NC(=O)[C@@H](NC(=O)[C@H](Cc1ccc(O)cc1)NC(=O)[C@H](Cc1ccccc1)NC(=O)[C@H](CCC(N)=O)NC(=O)[C@H](CC(N)=O)NC(=O)[C@@H](NC(=O)[C@H](Cc1c[nH]cn1)NC(=O)[C@H](CCC(=O)O)NC(=O)[C@@H](NC(=O)[C@H](CC(N)=O)NC(=O)[C@H](CC(N)=O)NC(=O)[C@H](CCSC)NC(=O)[C@@H](N)CC(C)C)C(C)C)[C@@H](C)CC)[C@@H](C)O)C(=O)O (H-LMNNVEHINQFYTFI-OH)
Activity [10]: Active

CC(C)C[C@H](NC(=O)[C@H]1O[C@@H]1C(=O)O)C(=O)NCCCCN=C(N)N
Activity [9]: Active

CSCC[C@H](NC(=O)[C@H](CC(N)=O)NC(=O)[C@@H](NC(=O)[C@H](CCCCN)NC(=O)[C@H](Cc1c[nH]cn1)NC(=O)[C@H](C)NC(=O)[C@H](CC(N)=O)NC(=O)[C@H](CCC(N)=O)NC(=O)[C@H](CC(C)C)NC(=O)[C@H](Cc1ccccc1)NC(=O)[C@@H](NC(=O)[C@H](CCC(N)=O)NC(=O)[C@H](Cc1ccccc1)NC(=O)[C@H](CCCNC(=N)N)NC(=O)[C@H](CCC(=O)O)NC(=O)[C@H](CCCCN)NC(=O)[C@H](CCSC)NC(=O)[C@@H](N)CCC(=O)O)C(C)C)C(C)C)C(=O)N[C@@H](Cc1c[nH]cn1)C(=O)N[C@@H](CC(N)=O)C(=O)O (H-EMKERFQVFLQNAHKVNMHN-OH)
Activity (Plasmodium falciparum [1]): inactive
